Test results from paper PMC12122681 (Nature Communications, 2025).
Values belong to the molecule of their own block, whether it stands above or below them.

Columns and labels:
[1] = system: fungal IPC synthase; conditions: in words; cited from earlier work
[2] = target: His-tagged Aur1-Kei1 complex with Aur1 H157Y (S. cerevisiae) (UniProt P36107); assay: MST
[3] = target: His-tagged S. cerevisiae IPC synthase complex (Aur1-Kei1), wild type (S. cerevisiae) (UniProt P36107); assay: MST
[4] = target: the F158Y and A240C mutations (Aur1-Kei1 mutant complexes); assay: MST
[5] = system: Aur1-Kei1 complex; assay: Thermal shift assay; type: binding, Saccharomyces cerevisiae; conditions: 10 µM PI or 10 µM C6-ceramide, 1 h at 4 °C, 5% DMSO; compared to the control
Outline: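 nanoDSF on 0.1 mg/mL purified complex in 25 mM HEPES pH 7.5, 150 mM NaCl, 0.01% LMNG. Protein was held 1 h at 4 °C with final 10 µM PI or 10 µM C6-ceramide in 5% DMSO. Intrinsic fluorescence at 330 and 350 nm was read from 35 to 95 °C at […]. Tm was taken from the first-derivative peak of Em350/Em330, averaged over three measurements.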

[6] = system: unpurified membrane-embedded IPC synthase; conditions: cited from earlier work
[7] = target: the molecule itself; assay: cryo-EM structure
[8] = target: the molecule itself; assay: SEC + cross-linking + native gel or EMSA

Molecule: CCCCCCCCCC[C@H](C)[C@@H](O)[C@@H](C)/C=C(C)/C=C(\C)C(=O)[C@H](C)/C=C(\C)C(=O)O[C@H](CO)[C@@H](O)[C@H](O)C(=O)O [khafrefungin]
inhibition of fungal IPC synthase [1]: effective inhibitors of fungal IPC synthase

Molecule: C=C1/C=C(\C)[C@H](CC)CC(=O)[C@H](C)C(=O)[C@@](O)(CO)C/C(OC)=C/[C@@H](C)C1 [rustmicin]
inhibition of fungal IPC synthase [1]: effective inhibitors of fungal IPC synthase

fold reduction in binding affinity against the WT complex [2]: 30 fold
Kd [3]: 57.7 nM
fold weakening of the binding affinity against the WT complex [4]: 1.5 to 2 fold
Molecule: Aureobasidin A (peptide)

Molecule: ceramide
effect on protein stability [5]: did not enhance protein stability
kinetic value for ceramide [6]: 3 µM

B1: S. cerevisiae Aur1, catalytic subunit of IPC synthase (enzyme)
chain: MANPFSRWFLSERPPNCHVADLETSLDPHQTLLKVQKYKPALSDWVHYIFLGSIMLFVFITNPAPWIFKILFYCFLGTLFIIPATSQFFFNALPILTWVALYFTSSYFPDDRRPPITVKVLPAVETILYGDNLSDILATSTNSFLDILAWLPYGLFHFGAPFVVAAILFVFGPPTVLQGYAFAFGYMNLFGVIMQNVFPAAPPWYKILYGLQSANYDMHGSPGGLARIDKLLGINMYTTAFSNSSVIFGAFPSLHSGCATMEALFFCYCFPKLKPLFIAYVCWLWWSTMYLTHHYFVDLMAGSVLSYVIFQYTKYTHLPIVDTSLFCRWSYTSIEKYDISKSDPLAADSNDIESVPLSNLELDFDLNMTDEPSVSPSLFDGSTSVSRSSATSITSLGVKRA
modifications: two major bands likely correspond to the glycosylated and non-glycosylated forms (sites not given)
stoichiometry N [7]: 2

B2: S. cerevisiae IPC synthase complex (Aur1-Kei1 complex), wild type (complex)
chain 1: MANPFSRWFLSERPPNCHVADLETSLDPHQTLLKVQKYKPALSDWVHYIFLGSIMLFVFITNPAPWIFKILFYCFLGTLFIIPATSQFFFNALPILTWVALYFTSSYFPDDRRPPITVKVLPAVETILYGDNLSDILATSTNSFLDILAWLPYGLFHFGAPFVVAAILFVFGPPTVLQGYAFAFGYMNLFGVIMQNVFPAAPPWYKILYGLQSANYDMHGSPGGLARIDKLLGINMYTTAFSNSSVIFGAFPSLHSGCATMEALFFCYCFPKLKPLFIAYVCWLWWSTMYLTHHYFVDLMAGSVLSYVIFQYTKYTHLPIVDTSLFCRWSYTSIEKYDISKSDPLAADSNDIESVPLSNLELDFDLNMTDEPSVSPSLFDGSTSVSRSSATSITSLGVKRA
chain 2: MRSSLLTLPKSFLGFMPLYLAVEIVLGISILNKCSGAYGILALFTGHPLDFMQWIAYLWSVFTLIVFSQGLYLIHKPNLLVFSQICVLYTIDTISTCFFTLWFTTQWFTLEDTANIDGNNALQSNPISTGKLTERGIDISKQSATESYEYTMTILITLVSLIFRFYFNFILASFVQELLHHPKYLVDRDDVEQNLKNKPIWKRLWAKSQKGCYKLCKNLLE
modifications: two major bands likely correspond to the glycosylated and non-glycosylated forms (sites not given)
stoichiometry N [8]: 2
